Screening data deposited in PubChem BioAssay by several laboratories.
Compounds with a hit are over-represented: about 4.9% of the library has one in this group of screens.
STAT1 activator: activators of IFN-gamma induced STAT1 signaling; activation (% of control), % at 5.5 µM; NIH 3T3 STAT1-luciferase reporter, luminescence; 100% = IFN-gamma alone, no compound; 200,000 compounds, 2.6% hits;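 active = activation above the screen-wide mean activation plus 3 SD, cut at about 130% in these data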;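 note: raw ratio to IFN-gamma control signal so 100% means no change and 0% no light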
STAT1 inh: reduces IFN-gamma driven STAT1 reporter signal; 200,000 compounds, 0.35% hits; AID 920; NIH 3T3 STAT1-luciferase reporter, luminescence; inhibition, % at 5.5 µM;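 active = inhibition above a set limit, the mean inhibition across all tested compounds plus 3 SD, cut at about 34% in these data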;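 note: 0% = IFN-gamma with DMSO and 100% = IFN-gamma with 300 µM nifuroxazide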
STAT3 activator: increases IL-6 driven STAT3 reporter signal. 190,000 compounds, 0.91% hits. U3A cells, IL-6 STAT3-luciferase reporter, luminescence; 100% = signal with IL-6 EC80 alone. activation (% of control), % at 5.6 µM. AID 871;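 active = activation above the screen-wide mean of compound activation plus 3 SD, cut at about 130% in these data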;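 note: 0% = background luminescence of wells with medium and substrate only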
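Material: human U3A cells carrying STAT3-luciferase construct. Measured by: reporter luminescence signal. Timing: compound 1 h, then IL-6 6 h at 37 °C.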
STAT3 blocker: inhibitors of IL-6 induced STAT3 signaling | 190,000 compounds, 0.89% hits | U3A cells, IL-6 STAT3-luciferase reporter, luminescence; host cell line lacks STAT1 | inhibition, % at 5.5 µM;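 active = inhibition above the mean inhibition across all screened compounds plus 3 SD, cut at about 44% in these data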;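 note: 0% = DMSO only wells and 100% = 100 µM nifuroxazide control wells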
NF-kB expr up: NF-kB expression increase, human neuronal cells. NF-kB reporter expression; active compounds read high. fold change at 12.5 µM. 190,000 compounds, 1.6% hits. AID 1239; in the data active = fold change above about 3.3
APP 5'UTR act: activates APP 5'UTR luciferase reporter | SH-SY5Y APP 5'UTR luciferase reporter, luminescence; zero percent = DMSO vehicle wells | 190,000 compounds, 1% hits | activation, % at 2 µM;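 active = activation above a set limit, based on mean plus 3 SD of controls, cut at about 140% in these data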
Starred values were filed as active, the others as inactive; . = no result given.

SMILES	STAT1 activator	STAT1 inh	STAT3 activator	STAT3 blocker	NF-kB expr up	APP 5'UTR act
COc1ccc(C(=O)/C=C/Nc2cc(C)on2)cc1	139*	-42	90	19	4.3*	-37
CC(C)N(CCO)C(=O)CCc1nnc(CCCc2ccccc2)o1	107	-8	84	24	1.6	-11
CC(C)c1nnc(NC(=O)c2cccc(-n3cnnn3)c2)s1	102	-2	89	21	1.1	11
O=C(/C=C/c1cccs1)Nc1ccncc1	108	-9	95	4	1.7	13
COc1ccc2nc(-c3ccc(N)cc3)[nH]c2c1	98	2	66	42	1.7	-39
CC(NC(=S)NCc1ccccc1)C12CC3CC(CC(C3)C1)C2 (stereo not drawn)	100	0	104	-6	1.1	12
O=C(N/N=C/c1ccc[nH]1)c1ccc(Cl)cc1	108	-9	96	6	2.2	6
O=C(N/N=C/c1cccc(F)c1)c1ccc(Cl)cc1	138*	-41	96	10	2.7	20
Cc1cccc(OCCn2c(=O)sc3ccccc32)c1	136*	-38	100	2	3	87
Cc1ccc(Nc2nc(CSc3nnc(-c4ccncc4)n3C)cs2)cc1	94	6	70	38	4.4*	87
Cc1ccccc1OCC(=O)NNC(=O)CSc1nc(N)cc(N)n1	102	-6	97	8	1.1	6
CCOC(=O)C1(CC2CCCCO2)CCN(C(=O)Nc2ccc(C)c(C)c2)CC1 (stereo not drawn)	104	-6	104	0	1.3	14
Cc1nnc(SCc2ccccc2CSc2nnc(C)s2)s1	87	12	99	2	1.2	9
C/C(=N\NC(=O)c1cc(C)[nH]n1)c1cccs1	106	-8	75	33	2.9	114
O=[N+]([O-])c1cccc(-c2ccc(C(=S)N3CCOCC3)o2)c1	143*	-45	112	-11	4.8*	162*
CN(C)c1ccc(/C=N\NC(=O)c2csnn2)cc1	112	-14	72	37	3.4*	9
COc1cccc(OC)c1OCCCOc1ccc(C)cc1Br	106	-6	106	-9	1.2	0
Cc1nc2cc(NC(=O)NCCC3=CCCCC3)ccc2o1	132*	-34	110	-7	1.9	70
Cc1nn(C(C)(C)C)c(OC(=O)c2cccs2)c1S(=O)(=O)c1ccccc1	129*	-32	126	-25	1.6	2
C/C(N)=C(/C#N)C(=O)CSc1nnc(Nc2ccccc2)s1	148*	-50	108	-9	1.4	34
CCC(=O)Nc1cccc(-c2cnc3ccccc3n2)c1	129*	-32	90	15	1.5	52
CCc1ccc(C2=NN(C(=O)OC)C(O)(C(F)(F)F)C2)cc1 (stereo not drawn)	66	38*	48	69*	3.2	136*
O=C(COc1ccccc1F)N/N=C1\CCCc2ccccc21	139*	-43	97	2	3	48
CCn1cc(CN2CCc3c([nH]c4ccccc34)C2c2cccc(OC)c2)c(C)n1 (stereo not drawn)	102	-5	133*	-30	0.86	8
Cc1ccc2nc(-c3ccc(NC(=S)NC4CC(C)(C)NC(C)(C)C4)cc3)sc2c1	135*	-38	96	7	1.3	168*
SMILES	STAT1 activator	STAT1 inh	STAT3 activator	STAT3 blocker	NF-kB expr up	APP 5'UTR act
CCCCOC(=O)Nc1ccc(N2CCOCC2)cc1	121	-23	102	-1	2	65
Cc1ccc(O)c(C=Nc2cc(C)ccc2O)c1	93	7	111	-9	1.1	-1
O=C(NCCSc1ccccn1)c1ccc(Cl)cc1Cl	125	-29	92	17	4.5*	120
CCOc1ccc(NC2OCC(O)C(O)C2O)c([N+](=O)[O-])c1 (stereo not drawn)	97	2	101	4	1.1	0
O=C(c1ccc(C(=O)N2CCCc3ccccc32)s1)N1CCCc2ccccc21	104	-4	84	20	0.66	8
COc1cccc2cc(C(C)=O)oc12	102	-1	98	5	1.3	-13
O=C(/C=C/c1ccco1)NC1=NCCS1	145*	-51	109	-7	2	96
Cc1ccc(-n2nnc(-c3cc4ccccc4nc3Cl)n2)cc1	90	12	.	.	1.7	5
CCc1nnc(NC(=O)c2sc3nc4c(cc3c2N)CCCCCC4)s1	128	-32	105	-4	2	12
CCOC(=O)c1cnc(SCC(=O)c2ccccc2)nc1N	144*	-48	98	8	3.7*	112
CC/C(=N/NC(=O)c1ccc(Br)o1)c1ccc(Cl)cc1	131*	-35	111	-8	1.4	-5
NC(=O)c1ccccc1NC(=O)/C=C/c1ccccc1	129*	-32	98	-3	3.6*	104
CCOC(=O)c1ccc(NC(=O)c2cn(CCC#N)nc2-c2ccc3c(c2)OCCO3)cc1	96	4	93	7	0.7	-4
O=C(CSc1nc2ccccc2o1)Nc1nc2ccc(Br)cc2s1	103	-4	93	14	1	4
O=C(CSc1ccsc1[N+](=O)[O-])NCCc1ccc(Cl)cc1	95	3	109	0	1.1	5
C/C(=N\NC(=O)C1(C)CC1(Br)Br)c1ccc(NC(=O)c2ccc(C)o2)cc1 (stereo not drawn)	115	-17	97	5	0.47	15
Cn1cnnc1SCC(=O)Nc1ccc(OC(F)F)cc1	104	-6	101	6	0.99	1
Cc1ccc(/C(N)=N/OC(=O)CCc2ccccc2)cc1	121	-24	104	7	2	45
CC(C)C(=O)NNc1nc2ccccc2s1	132*	-35	88	17	2	28
CCOC(=O)C(C)On1c(-c2ccccc2)nc2ccc([N+](=O)[O-])cc21 (stereo not drawn)	132*	-34	97	4	2.7	95
CS(=O)(=O)c1ncc(CO)n1Cc1ccccc1	103	-5	102	6	0.93	0
Cc1cccc(C(=O)Nc2cccc(-c3cnc4ccccc4n3)c2)c1	97	6	83	26	1.4	0
Cc1ncc(CO)c(/C=N/NC(=S)Nc2ccc(F)cc2)c1O	102	-2	90	19	0.79	-32
O=C(Nc1ccc(F)cc1)c1ccccc1	121	-23	100	1	1.7	45
O=C1CN(C(=S)NC(=O)c2ccc(-c3ccccc3)cc2)CCN1	133*	-38	100	9	1.6	19
